Sampled rows, rich in hits. Any-hit rate of the full collection: about 2.1%.
RBBP9 inhibitor: inhibitors of human serine hydrolase RBBP9; O75884; recombinant RBBP9, FP-Rh probe fluorescence polarization; inhibition, % at 7.94 µM; actives 0.2% (n = 220,000); AID 1515;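 active = inhibition above the campaign mean of all tested compounds plus 3 SD, cut at about 14% in these data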
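Test system: recombinant human RBBP9. Quantity: 2.5 µM RBBP9 dispensing solution, before mixing. Detection: FP readout at 525/598 nm. Reagent: Serine-hydrolase probe FP-Rh, 375 nM pre-mixing. Measure: % inhibition. Control set: DMSO-treated enzyme wells and wells lacking RBBP9. Buffer or medium: Tris-NaCl-Pluronic buffer, pH 8.0. Times: preincubation 30 min plus labeling 45 min at 25 °C.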
Pf gametocyte: P. falciparum stage V gametocyte viability inhibition; P. falciparum stage V gametocytes, ATP luminescence, 24 h; inhibition, % at 10.9 µM; actives 0.065% (n = 150,000); AID 743093;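 active = inhibition above the mean plus 3 SD of compounds within the control limits, set per campaign, cut at about 38% in these data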
TNF death inh: blocks TNF-alpha induced death of Jurkat FADD-/- cells; Jurkat FADD-/- TNF necroptosis rescue, ATP luminescence, 24 h; 0 = TNF only, 100 = no-TNF cells; activation (protection from cell death), % at 10 µM; actives 0.068% (n = 220,000); AID 463075;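 active = activation, meaning protection from cell death, of at least 50% relative to plate controls; inactive = activation below 50%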;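 note: necroptosis triggered by 40 ng/mL TNF-alpha added together with compound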
Wee1 stabilizer: blocks degradation of human Wee1 kinase. P30291. HeLa Luc-Wee1K328M stability, luciferase luminescence; 100% = proteasome inhibitor MG132 effect. reporter increase, % at 5 µM. actives 1.2% (n = 220,000). AID 1321;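 active = activation above the mean of all tested compounds plus 3 SD, set per screening run, cut at about 8.8% in these data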;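 note: cells exposed to compound for 20 h before luminescence read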
Target sequence (P30291 whole entry K328M): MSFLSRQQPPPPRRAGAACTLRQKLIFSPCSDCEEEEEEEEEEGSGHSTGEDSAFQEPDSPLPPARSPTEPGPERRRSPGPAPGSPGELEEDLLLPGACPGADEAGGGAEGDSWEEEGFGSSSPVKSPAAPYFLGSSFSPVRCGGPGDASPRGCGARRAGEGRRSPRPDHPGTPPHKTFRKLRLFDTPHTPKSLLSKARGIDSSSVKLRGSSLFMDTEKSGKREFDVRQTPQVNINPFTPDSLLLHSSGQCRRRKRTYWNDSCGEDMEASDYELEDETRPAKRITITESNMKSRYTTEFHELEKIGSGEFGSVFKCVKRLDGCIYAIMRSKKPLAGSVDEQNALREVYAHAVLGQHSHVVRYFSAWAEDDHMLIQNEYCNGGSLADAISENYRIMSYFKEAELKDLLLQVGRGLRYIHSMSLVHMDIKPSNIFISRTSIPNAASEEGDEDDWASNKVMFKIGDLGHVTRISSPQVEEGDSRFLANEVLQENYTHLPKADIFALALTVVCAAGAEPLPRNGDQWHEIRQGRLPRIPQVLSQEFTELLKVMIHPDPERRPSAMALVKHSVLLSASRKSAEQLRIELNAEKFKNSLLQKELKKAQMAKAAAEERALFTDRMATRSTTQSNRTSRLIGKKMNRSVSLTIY
L929 necroptosis: blocks zVAD induced death of L929 cells; L929 zVAD necroptosis rescue, ATP luminescence, 24 h; with zVAD 60 µM; viability rescue, % at 10 µM; actives 0.38% (n = 220,000); AID 1377;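 active = activation, scaled between plate controls, above about 75%, limit read from the data; inactive = activation under that limit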
m-calpain inh: inhibitors of pig calpain II; AID 1236; purified calpain II, fluorogenic peptide substrate, 30 min; actives 0.37% (n = 220,000); inhibition, % at 16 µM;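 active = inhibition above about 50%, limit read from the data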
RBBP9 inh conf: human RBBP9 inhibition, confirmation. shares compounds with RBBP9 inhibitor. recombinant RBBP9, FP-Rh probe fluorescence polarization. inhibition, % at 7.94 µM. actives 36% (n = 410). AID 1537;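 active = inhibition above the hit cutoff derived for the primary screen, cut at about 15% in these data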
Hits are given with their value; - = inactive; . = not tested or not shown.

SMILES	RBBP9 inhibitor	Pf gametocyte	TNF death inh	Wee1 stabilizer	L929 necroptosis	m-calpain inh	RBBP9 inh conf
COCCOC(=O)C1=C(C)NC(=O)N(C(C)=O)C1c1ccc(Cl)cc1 (stereo not drawn)	15	.	-	-	-	-	-
O=C1CCC(=O)N1c1ccc(-c2nc3sc4c(c3c(=O)o2)CCC4)cc1	15	-	-	-	-	-	-
Cc1cc([N+](=O)[O-])nn1CCCC(=O)Nc1cc(Oc2ccc(F)cc2)cc([N+](=O)[O-])c1	-	.	-	-	.	-	.
Cc1cc(C)cc(N(C(=O)c2csnn2)C(C(=O)NC(C)(C)C)c2cccs2)c1 (stereo not drawn)	15	.	-	-	-	-	-
CCn1c(O)c(/C=C2\C=NN=C2c2ccccc2)sc1=S	-	-	-	-	-	-	.
COc1ccc(-c2c(C)n([O-])c3c([n+]2=O)CCCCC3)cc1OC	-	.	-	-	-	-	.
O=C(O)c1cc([N+](=O)[O-])ccc1NCc1ccccn1	.	-	.	.	.	.	.
Cc1ccc(/C=C2\SC(=S)N(/N=C/c3cc([N+](=O)[O-])ccc3O)C2=O)o1	15	.	-	-	-	-	23
CNS(=O)(=O)c1cccc(C(=O)OCC(=O)Nc2cc(F)ccc2F)c1	-	-	-	-	-	-	.
CC1CCc2nc(NC(=O)CCSc3ccccc3)sc2C1 (stereo not drawn)	-	.	-	-	-	-	.
CCC(NS(=O)(=O)c1ccc(C)cc1)C(=O)Nc1ccc(NC(C)=O)cc1 (stereo not drawn)	16	-	-	-	-	-	-
O=C(N/N=C/c1cccc([N+](=O)[O-])c1)c1ccc(COc2ccccc2-c2ccccc2)cc1	-	-	-	-	-	-	.
Cc1cc(C)nc(S/C=C/C(=O)c2ccc(F)cc2)n1	-	.	-	-	-	-	.
Cc1nn(C(C)C(=O)O)c(=O)c2ccccc12 (stereo not drawn)	18	-	-	-	-	-	-
NS(=O)(=O)c1ccc(CCNCC(=O)N2CCC(Cc3ccccc3)CC2)cc1	-	-	-	-	-	-	.
CN(C)CCN1C(=O)c2ccccc2C1=O	.	-	.	.	.	.	.
CCC(=O)N=c1n(C)c2ccccc2n1CCOc1ccccc1	16	-	-	-	-	-	-
CC(C)C(OC(=O)/C=C/c1ccc2c(c1)OCO2)C(=O)NC(N)=O (stereo not drawn)	-	-	-	-	-	-	.
CC(=O)NC(=S)Nc1cccc([N+](=O)[O-])c1	17	-	-	-	-	-	-
CCn1nccc1C(=O)NC1=C(C#N)CCC1	-	.	-	-	-	-	.
CCCN1C(=O)S/C(=C/c2ccc(N3CCOCC3)o2)C1=O	14	-	-	-	-	-	-
CC(=O)C(=Nc1ccc(Cl)cc1Cl)NNc1cccc(Cl)c1	32	.	-	-	-	-	-
Cc1ccc(S(=O)(=O)Nc2ccc3oc(=O)sc3c2)c(C)c1	20	-	-	-	-	-	16
CCOc1ccc(C(CC(=O)O)NC(=O)C(Sc2ccccc2)c2ccccc2)cc1 (stereo not drawn)	-	-	-	-	-	-	.
CCc1ccc(OCC(=O)O/N=C(\N)c2cccnc2)cc1	15	-	-	-	-	-	-
SMILES	RBBP9 inhibitor	Pf gametocyte	TNF death inh	Wee1 stabilizer	L929 necroptosis	m-calpain inh	RBBP9 inh conf
Cc1ccc([N+](=O)[O-])c(C(=O)N/N=C/c2cccs2)c1	-	-	-	-	-	-	.
C=CCN1C(=O)C(C)NC1=S (stereo not drawn)	22	-	-	-	-	-	-
COc1ccc(OCc2nn3c(-c4ccccn4)nnc3s2)cc1	15	.	-	-	-	-	-
Cc1c(Nc2scc(-c3ccccc3)[n+]2-c2ccccc2)c(=O)n(-c2ccccc2)n1C	-	.	-	-	-	-	.
COc1ccc(OC)c(CCNC(=O)Cn2cccc2C(=O)c2ccccc2C)c1	15	-	-	-	-	-	-
O=C(OCC(=O)N1CCN(C(=O)c2ccco2)CC1)c1ccccc1OCc1ccc(Cl)cc1	20	.	-	-	-	-	-
Cc1cc(O)c(-c2cc(O)c(C)cc2O)cc1O	47	.	-	-	-	-	73
Cc1c(Br)c(O)c(Br)c2sc(=O)oc12	25	-	-	-	-	-	38

Source: PubChem
